Measured values reported in ChEMBL document CHEMBL1138406, “Bioactive pregnanes from Nerium oleander” (J Nat Prod, 2007).
In brackets after ≈: the same amount, converted by molar mass.

What was measured:
HepG2 = assay: Cytotoxicity against human HepG2 cells; format: cell-based
Method in brief: (§1)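 IC50 in µg/mL, taken as the mean of duplicate determinations.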

A549 [1] = assay: Inhibition of ICAM1 induction in human A549 cells; format: functional, cell-based
Method in brief: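 A549 cells pretreated 1 h with a range of test concentrations, then stimulated with IL-1α for 6 h. Surface ICAM-1 detected with primary and secondary antibodies plus enzyme substrate, absorbance at 415 nm. Triplicate cultures, IC50 derived.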

A549 [2] = assay: Cytotoxicity against human A549 cells by MTT assay; format: cell-based
Method in brief: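 A549 cells exposed to serial dilutions for 24 h. Viability (%) read by MTT and used to derive IC50. Triplicate cultures.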

[3] = Effect on calcein accumulation in multidrug resistant human 2780 AD cells at 0.25 ug/mL relative to control; format: functional
Method in brief: (§2)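 Calcein (formed from calcein AM by cellular esterase) accumulated in multidrug-resistant ovarian cancer 2780 AD cells. Read in the presence of 0.25, 2.5 or 25 µg/mL test compound and expressed as % of control. Means of triplicate determinations.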

[4] = Effect on calcein accumulation in multidrug resistant human 2780 AD cells at 2.5 ug/mL relative to control; format: functional; method in brief: as §2
[5] = Effect on calcein accumulation in multidrug resistant human 2780 AD cells at 25 ug/mL relative to control; format: functional; method in brief: as §2
[6] = Effect on calcein accumulation in multidrug resistant human 2780 AD cells at 0.25 ug/mL relative to verapamil; format: functional
[7] = Effect on calcein accumulation in multidrug resistant human 2780 AD cells at 2.5 ug/mL relative to verapamil; format: functional
[8] = Effect on calcein accumulation in multidrug resistant human 2780 AD cells at 25 ug/mL relative to verapamil; format: functional
[9] = Cytotoxicity against human WI38 cells; format: cell-based; details: WI-38; method in brief: as §1
WI-38 VA13 = assay: Cytotoxicity against human VA13 cells; format: cell-based; method in brief: as §1

IC50 (A549 [1]) [µM] | SMILES | IC50 (HepG2) [µg/mL] | IC50 (A549 [1]; read-out: IC50) [µM] | IC50 (A549 [2]; read-out: IC50) [µM] | Activity [3] [%] | Activity [4] [%] | Activity [5] [%] | Activity [6] [%] | Activity [7] [%] | Activity [8] [%] | IC50 [9] [µg/mL] | IC50 (WI-38 VA13) [µg/mL] | IC50 (A549 [2]) [µM]
– | C[C@@H](O)[C@H]1CC[C@H]2[C@@H]3C=CC4=CC(=O)CC[C@]4(C)[C@H]3CC(=O)[C@]12C | 49.2 (≈ 150 µM) | > 300 | > 300 | 116 | 127 | 138 | 120 | 117 | 93 | 66.4 (≈ 202 µM) | 57.4 (≈ 175 µM) | –
– | C[C@]12C(=O)C[C@H]3[C@@H](C=CC4=CC(=O)CC[C@@]43C)[C@@H]1CC[C@@H]2C(=O)CO | 94.9 (≈ 277 µM) | – | – | 110 | 105 | 140 | – | – | – | 48.1 (≈ 140 µM) | 87.7 (≈ 256 µM) | –
– | C[C@]12C(=O)C[C@H]3[C@@H](C=CC4=CC(=O)CC[C@@]43C)[C@@H]1CC[C@@H]2[C@H](O)CO [NERIDIENONE B] | > 100 | – | – | 110 | 154 | 148 | 113 | 141 | 100 | 73.5 (≈ 213 µM) | > 100 | –
– | CC(=O)C1=CC[C@H]2[C@@H]3C=CC4=CC(=O)CC[C@]4(C)[C@H]3C[C@@H](O)[C@]12C [NERIDIENONE A] | 2.5 (≈ 7.66 µM) | 7 | 53.1 | 109 | 92 | 107 | – | – | – | 4.9 (≈ 15 µM) | 0.68 (≈ 2.08 µM) | –
> 100 | CC(=O)[C@]12O[C@H]1C[C@H]1[C@@H]3C=CC4=CC(=O)CC[C@]4(C)[C@H]3C[C@@H](O)[C@@]12C | 62.1 (≈ 181 µM) | – | – | 103 | 108 | 99 | – | – | – | 51.1 (≈ 149 µM) | 73.1 (≈ 213 µM) | > 100
– | COc1ccc(CCN(C)CCCC(C#N)(c2ccc(OC)c(OC)c2)C(C)C)cc1OC (stereo not given) [VERAPAMIL] | – | – | – | 97 | 109 | 148 | – | – | – | – | – | –
